Target: Integrin alpha-IIb/beta-3 (Homo sapiens, UniProt P08514+P05106)
Experiment: Inhibition of the platelet GPIIb-IIIa receptor measured as ability to attenuate ADP-induced (fibrinogen-mediated) platelet aggregation in human platelet-rich plasma (PRP)
Procedure, shortened: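 Functional GPIIb-IIIa assay in human platelet-rich plasma. Aggregation was induced with ADP and depends on fibrinogen.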

Integrin alpha-IIb/beta-3, sequence (P05106 27-788 limits assumed): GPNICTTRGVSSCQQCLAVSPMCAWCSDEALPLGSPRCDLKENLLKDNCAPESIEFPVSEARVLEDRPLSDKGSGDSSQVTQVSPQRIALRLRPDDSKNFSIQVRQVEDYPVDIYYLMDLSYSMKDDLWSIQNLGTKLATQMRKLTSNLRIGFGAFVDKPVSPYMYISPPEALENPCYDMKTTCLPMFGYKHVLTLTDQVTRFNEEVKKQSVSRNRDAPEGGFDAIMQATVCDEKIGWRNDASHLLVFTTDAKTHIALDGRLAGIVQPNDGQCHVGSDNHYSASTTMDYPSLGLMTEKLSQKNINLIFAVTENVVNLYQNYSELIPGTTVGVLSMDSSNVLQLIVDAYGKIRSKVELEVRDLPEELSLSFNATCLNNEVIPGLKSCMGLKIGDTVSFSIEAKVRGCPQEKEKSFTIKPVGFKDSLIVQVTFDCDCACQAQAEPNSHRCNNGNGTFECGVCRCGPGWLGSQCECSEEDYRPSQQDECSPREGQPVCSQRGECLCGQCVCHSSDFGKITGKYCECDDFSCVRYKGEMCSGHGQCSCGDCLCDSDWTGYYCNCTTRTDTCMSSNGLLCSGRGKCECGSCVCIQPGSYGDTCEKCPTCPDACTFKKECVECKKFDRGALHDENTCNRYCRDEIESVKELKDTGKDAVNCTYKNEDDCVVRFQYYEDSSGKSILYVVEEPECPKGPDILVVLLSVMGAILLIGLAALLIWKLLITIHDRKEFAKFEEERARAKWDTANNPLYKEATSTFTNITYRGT
Integrin alpha-IIb/beta-3, sequence (P08514 32-887 limits assumed): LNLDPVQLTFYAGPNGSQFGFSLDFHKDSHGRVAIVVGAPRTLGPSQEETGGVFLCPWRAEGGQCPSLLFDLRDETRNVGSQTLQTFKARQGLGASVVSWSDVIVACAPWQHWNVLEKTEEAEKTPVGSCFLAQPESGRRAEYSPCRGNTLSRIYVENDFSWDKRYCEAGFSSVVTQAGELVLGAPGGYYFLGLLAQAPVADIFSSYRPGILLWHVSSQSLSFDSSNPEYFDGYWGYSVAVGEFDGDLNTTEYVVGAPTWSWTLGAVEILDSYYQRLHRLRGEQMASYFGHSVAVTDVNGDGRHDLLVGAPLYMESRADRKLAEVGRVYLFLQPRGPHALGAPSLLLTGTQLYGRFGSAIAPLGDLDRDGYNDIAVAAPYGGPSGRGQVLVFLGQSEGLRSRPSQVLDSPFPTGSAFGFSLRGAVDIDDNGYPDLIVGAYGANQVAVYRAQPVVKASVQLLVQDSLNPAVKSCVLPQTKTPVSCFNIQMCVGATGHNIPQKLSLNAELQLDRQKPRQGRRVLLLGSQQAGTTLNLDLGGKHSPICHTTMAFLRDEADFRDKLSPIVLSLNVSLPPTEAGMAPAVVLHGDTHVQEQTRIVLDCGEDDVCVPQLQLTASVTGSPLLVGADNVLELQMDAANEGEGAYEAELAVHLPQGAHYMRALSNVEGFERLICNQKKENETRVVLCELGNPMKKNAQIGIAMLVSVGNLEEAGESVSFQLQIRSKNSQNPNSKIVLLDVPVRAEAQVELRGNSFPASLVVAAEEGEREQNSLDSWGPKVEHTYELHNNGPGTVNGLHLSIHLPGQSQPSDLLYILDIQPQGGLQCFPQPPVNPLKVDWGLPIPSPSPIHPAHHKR
Integrin alpha-IIb/beta-3, sequence (P08514 891-1039 limits assumed): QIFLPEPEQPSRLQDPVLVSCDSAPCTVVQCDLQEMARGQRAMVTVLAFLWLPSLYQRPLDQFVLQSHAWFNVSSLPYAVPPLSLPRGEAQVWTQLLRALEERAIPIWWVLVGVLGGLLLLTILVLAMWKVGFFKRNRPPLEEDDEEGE

Row | Compound | IC50 [µM]
1 | N=C(N)c1ccc2oc(C(=O)NCCCCCC(=O)O)cc2c1 [6-[(5-Carbamimidoyl-benzofuran-2-carbonyl)-amino]-hexanoic acid] | 16
2 | CCC(CCCCNC(=O)c1cc2cc(C(=N)N)ccc2[nH]1)CC(=O)O (stereo unspecified) [7-[(5-Carbamimidoyl-1H-indole-2-carbonyl)-amino]-3-ethyl-heptanoic acid] | 5.2
3 | N=C(N)c1ccc2[nH]c(C(=O)NCCCCCCC(=O)O)cc2c1 [7-[(5-Carbamimidoyl-1H-indole-2-carbonyl)-amino]-heptanoic acid] | 2.8
4 | N=C(N)c1ccc(OCC(=O)NCCCCCCC(=O)O)cc1 [7-[2-(4-Carbamimidoyl-phenoxy)-acetylamino]-heptanoic acid] | 2.6
5 | N=C(N)c1ccc2[nH]c(C(=O)NCCCCCC(=O)O)cc2c1 [6-[(5-Carbamimidoyl-1H-indole-2-carbonyl)-amino]-hexanoic acid] | > 100
6 | CCC(CCCCCNC(=O)c1cc2cc(C(=N)N)ccc2[nH]1)C(=O)O (stereo unspecified) [7-[(5-Carbamimidoyl-1H-indole-2-carbonyl)-amino]-2-ethyl-heptanoic acid] | > 100
7 | N=C(N)c1cccc(NCC(=O)NCCCCCCC(=O)O)c1 [7-[2-(3-Carbamimidoyl-phenylamino)-acetylamino]-heptanoic acid] | > 100
8 | N=C(N)c1ccc2[nH]c(C(=O)NCCCCC(CC(=O)O)c3ccccc3)cc2c1 (stereo unspecified) [7-[(5-Carbamimidoyl-1H-indole-2-carbonyl)-amino]-3-phenyl-heptanoic acid] | 4.9
9 | N=C(N)c1ccc2c(c1)CC(C(=O)NCCCCCCC(=O)O)O2 (stereo unspecified) [7-[(5-Carbamimidoyl-2,3-dihydro-benzofuran-2-carbonyl)-amino]-heptanoic acid] | 3.4
10 | N=C(N)c1ccc(NCC(=O)NCCCCCCC(=O)O)cc1 [7-[2-(4-Carbamimidoyl-phenylamino)-acetylamino]-heptanoic acid] | 67
11 | N=C(N)c1ccc2[nH]c(C(=O)NCc3ccc(CCC(=O)O)cc3)cc2c1 [3-(4-{[(5-Carbamimidoyl-1H-indole-2-carbonyl)-amino]-methyl}-phenyl)-propionic acid] | 39
12 | CCCCCCC(CCCCNC(=O)c1cc2cc(C(=N)N)ccc2[nH]1)CC(=O)O (stereo unspecified) [3-{4-[(5-Carbamimidoyl-1H-indole-2-carbonyl)-amino]-butyl}-nonanoic acid] | 59
13 | N=C(N)c1ccc2[nH]c(C(=O)NCC(=O)NCCCC(=O)O)cc2c1 [4-{2-[(5-Carbamimidoyl-1H-indole-2-carbonyl)-amino]-acetylamino}-butyric acid] | 50
14 | CC(CCCCNC(=O)c1cc2cc(C(=N)N)ccc2[nH]1)CC(=O)O (stereo unspecified) [7-[(5-Carbamimidoyl-1H-indole-2-carbonyl)-amino]-3-methyl-heptanoic acid] | 2.8
15 | CCCCC(CCCCNC(=O)c1cc2cc(C(=N)N)ccc2[nH]1)CC(=O)O (stereo unspecified) [3-Butyl-7-[(5-carbamimidoyl-1H-indole-2-carbonyl)-amino]-heptanoic acid] | 25.3
16 | Cn1c(C(=O)NCCCCCCC(=O)O)cc2cc(C(=N)N)ccc21 [7-[(5-Carbamimidoyl-1-methyl-1H-indole-2-carbonyl)-amino]-heptanoic acid] | 7.5
17 | N=C(N)c1ccc2[nH]c(C(=O)NCCC(=O)NCCC(=O)O)cc2c1 [3-{3-[(5-Carbamimidoyl-1H-indole-2-carbonyl)-amino]-propionylamino}-propionic acid] | 3.6
18 | CC(CCCCCNC(=O)c1cc2cc(C(=N)N)ccc2[nH]1)C(=O)O (stereo unspecified) [7-[(5-Carbamimidoyl-1H-indole-2-carbonyl)-amino]-2-methyl-heptanoic acid] | 43.7
19 | CN(CCCCCCC(=O)O)C(=O)c1cc2cc(C(=N)N)ccc2[nH]1 [7-[(5-Carbamimidoyl-1H-indole-2-carbonyl)-methyl-amino]-heptanoic acid] | 3

Other lines, results leading:

Row | IC50 [µM] | Compound
20 | 0.14 | N=C(N)c1ccc2c(C(=O)NCCCCCCC(=O)O)[nH]nc2c1 [7-[(6-Carbamimidoyl-1H-indazole-3-carbonyl)-amino]-heptanoic acid]
21 | 1.3 | N=C(N)c1ccc2cc(C(=O)NCCCCCCC(=O)O)[nH]c2c1 [7-[(6-Carbamimidoyl-1H-indole-2-carbonyl)-amino]-heptanoic acid]
22 | 0.27 | N=C(N)c1ccc2oc(C(=O)NCCCCCCC(=O)O)cc2c1 [7-[(5-Carbamimidoyl-benzofuran-2-carbonyl)-amino]-heptanoic acid]
23 | 47 | N=C(N)c1ccc2[nH]c(C(=O)NCc3ccc(CC(=O)O)cc3)cc2c1 [(4-{[(5-Carbamimidoyl-1H-indole-2-carbonyl)-amino]-methyl}-phenyl)-acetic acid]
24 | 0.65 | N=C(N)c1ccc2c(C(=O)NCCCCCCC(=O)O)c[nH]c2c1 [7-[(6-Carbamimidoyl-1H-indole-3-carbonyl)-amino]-heptanoic acid]
25 | 4.1 | Cc1c(C(=O)NCCCCCCC(=O)O)[nH]c2ccc(C(=N)N)cc12 [7-[(5-Carbamimidoyl-3-methyl-1H-indole-2-carbonyl)-amino]-heptanoic acid]
26 | 7.2 | N=C(N)c1ccc2cc(C(=O)NCCCCCCC(=O)O)oc2c1 [7-[(6-Carbamimidoyl-benzofuran-2-carbonyl)-amino]-heptanoic acid]
27 | 7.3 | N=C(N)c1ccc2sc(C(=O)NCCCCCCC(=O)O)cc2c1 [7-[(5-Carbamimidoyl-benzo[b]thiophene-2-carbonyl)-amino]-heptanoic acid]
28 | 32 | N=C(N)c1ccc2[nH]c(C(=O)NCCCC(=O)NCC(=O)O)cc2c1 [{4-[(5-Carbamimidoyl-1H-indole-2-carbonyl)-amino]-butyrylamino}-acetic acid]

Target: not listed separately
Experiment: Inhibition ADP-induced (fibrinogen-mediated) platelet aggregation in human platelet-rich plasma (PRP)

Row | IC50 [µM] | Compound
29 | 21 | N=C(N)c1ccc2c(c1)cc(C(=O)NCCCCCCC(=O)O)n2Cc1ccccc1 [7-[(1-Benzyl-5-carbamimidoyl-1H-indole-2-carbonyl)-amino]-heptanoic acid]
30 | 26.7 | N=C(N)c1ccc2oc(C(=O)NCCCCCCCC(=O)O)cc2c1 [8-[(5-Carbamimidoyl-benzofuran-2-carbonyl)-amino]-octanoic acid]
31 | 0.035 | C#C[C@H](CC(=O)O)NC(=O)CCC(=O)Nc1ccc(C(=N)N)cc1 [(S)-3-[3-(4-Carbamimidoyl-phenylcarbamoyl)-propionylamino]-pent-4-ynoic acid]

— BindingDB's records for doi:10.1021/jm970020k (Eli Lilly, 1997)
